Data published in article PMC7004521 (Cancer Science, 2019).

Test: Adverse events suspected to be study drug related, phase 1 study
Assay type: in vivo, human
Settings: drug-related
Summary of the method: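 Adult patients with advanced solid tumours and confirmed MET dysregulation took oral capsules twice daily from 100 up to 600 mg in escalation, or 400 mg bid tablets, in 28-day cycles. Expansion was 600 mg bid capsules, with a switch to 400 mg bid tablets allowed. Patients were included if they had ≥1 dose and ≥1 valid post-baseline safety assessment. Events were graded by CTCAE v4.0.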

[1] = escalation 400 mg bid tablet n=5

With `CNC(=O)c1ccc(-c2cnc3ncc(Cc4ccc5ncccc5c4)n3n2)cc1F` [capmatinib] the “Decreased appetite, all grades” value [1] was 0 n (%), the “Decreased appetite, grade 3/4” value [1] was 0 n (%) and the “Diarrhea, all grades” value [1] was 1 (20) n (%). For the same molecule, the “Diarrhea, grade 3/4” value [1] was 0 n (%), the “Dizziness, all grades” value [1] was 1 (20) n (%) and the “Dizziness, grade 3/4” value [1] was 0 n (%). For the same molecule, the “Dyspepsia, all grades” value [1] was 0 n (%), the “Dyspepsia, grade 3/4” value [1] was 0 n (%) and the “Fatigue, all grades” value [1] was 1 (20) n (%). For the same molecule, the “Fatigue, grade 3/4” value [1] was 0 n (%), the “Headache, all grades” value [1] was 0 n (%) and the “Headache, grade 3/4” value [1] was 0 n (%). The “Hypoalbuminemia, all grades” value [1] was 2 (40) n (%), the “Hypoalbuminemia, grade 3/4” value [1] was 0 n (%) and the “Hypophagia, all grades” value [1] was 0 n (%). The “Hypophagia, grade 3/4” value [1] was 0 n (%), the “Lipase increased, all grades” value [1] was 0 n (%) and the “Lipase increased, grade 3/4” value [1] was 0 n (%). The “Maculo‐papular rash, all grades” value [1] was 0 n (%), the “Maculo‐papular rash, grade 3/4” value [1] was 0 n (%) and the “Myalgia, all grades” value [1] was 0 n (%). For the same molecule, the “Myalgia, grade 3/4” value [1] was 0 n (%), the “Nausea, all grades” value [1] was 2 (40) n (%) and the “Nausea, grade 3/4” value [1] was 0 n (%). The “Odynophagia, all grades” value [1] was 1 (20) n (%), the “Odynophagia, grade 3/4” value [1] was 0 n (%) and the “Peripheral edema, all grades” value [1] was 2 (40) n (%). For the same molecule, the “Peripheral edema, grade 3/4” value [1] was 0 n (%), the “Pyrexia, all grades” value [1] was 0 n (%) and the “Pyrexia, grade 3/4” value [1] was 0 n (%). The “Stomatitis, all grades” value [1] was 1 (20) n (%), the “Stomatitis, grade 3/4” value [1] was 0 n (%) and the “Thrombocytopenia, all grades” value [1] was 0 n (%). The “Thrombocytopenia, grade 3/4” value [1] was 0 n (%), the “Total protein decreased, all grades” value [1] was 0 n (%) and the “Total protein decreased, grade 3/4” value [1] was 0 n (%). For the same molecule, the “Upper abdominal pain, all grades” value [1] was 1 (20) n (%), the “Upper abdominal pain, grade 3/4” value [1] was 0 n (%) and the “Vomiting, all grades” value [1] was 1 (20) n (%). The “Vomiting, grade 3/4” value [1] was 0 n (%), the “ALT increased, all grades” value (escalation 450 mg bid n=9) was 1 (11) n (%) and the “ALT increased, grade 3/4” value (escalation 450 mg bid n=9) was 1 (11) n (%). The “AST increased, all grades” value (escalation 450 mg bid n=9) was 1 (11) n (%), the “AST increased, grade 3/4” value (escalation 450 mg bid n=9) was 1 (11) n (%) and the “Amylase increased, all grades” value (escalation 450 mg bid n=9) was 0 n (%). For the same molecule, the “Amylase increased, grade 3/4” value (escalation 450 mg bid n=9) was 0 n (%), the “Asthenia, all grades” value (escalation 450 mg bid n=9) was 1 (11) n (%) and the “Asthenia, grade 3/4” value (escalation 450 mg bid n=9) was 0 n (%). For the same molecule, the “Blood bilirubin increased, all grades” value (escalation 450 mg bid n=9) was 0 n (%), the “Blood bilirubin increased, grade 3/4” value (escalation 450 mg bid n=9) was 0 n (%) and the “Blood creatinine increased, all grades” value (escalation 450 mg bid n=9) was 0 n (%). For the same molecule, the “Blood creatinine increased, grade 3/4” value (escalation 450 mg bid n=9) was 0 n (%), the “Constipation, all grades” value (escalation 450 mg bid n=9) was 0 n (%) and the “Constipation, grade 3/4” value (escalation 450 mg bid n=9) was 0 n (%). The “Decreased appetite, all grades” value (escalation 450 mg bid n=9) was 3 (33) n (%), the “Decreased appetite, grade 3/4” value (escalation 450 mg bid n=9) was 0 n (%) and the “Diarrhea, all grades” value (escalation 450 mg bid n=9) was 0 n (%). For the same molecule, the “Diarrhea, grade 3/4” value (escalation 450 mg bid n=9) was 0 n (%), the “Dizziness, all grades” value (escalation 450 mg bid n=9) was 0 n (%) and the “Dizziness, grade 3/4” value (escalation 450 mg bid n=9) was 0 n (%). For the same molecule, the “Dyspepsia, all grades” value (escalation 450 mg bid n=9) was 0 n (%), the “Dyspepsia, grade 3/4” value (escalation 450 mg bid n=9) was 0 n (%) and the “Fatigue, all grades” value (escalation 450 mg bid n=9) was 3 (33) n (%). The “Fatigue, grade 3/4” value (escalation 450 mg bid n=9) was 1 (11) n (%), the “Headache, all grades” value (escalation 450 mg bid n=9) was 1 (11) n (%) and the “Headache, grade 3/4” value (escalation 450 mg bid n=9) was 0 n (%). The “Hypoalbuminemia, all grades” value (escalation 450 mg bid n=9) was 0 n (%), the “Hypoalbuminemia, grade 3/4” value (escalation 450 mg bid n=9) was 0 n (%) and the “Hypophagia, all grades” value (escalation 450 mg bid n=9) was 0 n (%). For the same molecule, the “Hypophagia, grade 3/4” value (escalation 450 mg bid n=9) was 0 n (%), the “Lipase increased, all grades” value (escalation 450 mg bid n=9) was 0 n (%) and the “Lipase increased, grade 3/4” value (escalation 450 mg bid n=9) was 0 n (%). For the same molecule, the “Maculo‐papular rash, all grades” value (escalation 450 mg bid n=9) was 1 (11) n (%), the “Maculo‐papular rash, grade 3/4” value (escalation 450 mg bid n=9) was 0 n (%) and the “Myalgia, all grades” value (escalation 450 mg bid n=9) was 0 n (%). For the same molecule, the “Myalgia, grade 3/4” value (escalation 450 mg bid n=9) was 0 n (%), the “Nausea, all grades” value (escalation 450 mg bid n=9) was 4 (44) n (%) and the “Nausea, grade 3/4” value (escalation 450 mg bid n=9) was 0 n (%). For the same molecule, the “Odynophagia, all grades” value (escalation 450 mg bid n=9) was 0 n (%), the “Odynophagia, grade 3/4” value (escalation 450 mg bid n=9) was 0 n (%) and the “Peripheral edema, all grades” value (escalation 450 mg bid n=9) was 2 (22) n (%). For the same molecule, the “Peripheral edema, grade 3/4” value (escalation 450 mg bid n=9) was 0 n (%), the “Pyrexia, all grades” value (escalation 450 mg bid n=9) was 1 (11) n (%) and the “Pyrexia, grade 3/4” value (escalation 450 mg bid n=9) was 0 n (%). For the same molecule, the “Stomatitis, all grades” value (escalation 450 mg bid n=9) was 0 n (%), the “Stomatitis, grade 3/4” value (escalation 450 mg bid n=9) was 0 n (%) and the “Thrombocytopenia, all grades” value (escalation 450 mg bid n=9) was 0 n (%). The “Thrombocytopenia, grade 3/4” value (escalation 450 mg bid n=9) was 0 n (%), the “Total protein decreased, all grades” value (escalation 450 mg bid n=9) was 0 n (%) and the “Total protein decreased, grade 3/4” value (escalation 450 mg bid n=9) was 0 n (%). The “Upper abdominal pain, all grades” value (escalation 450 mg bid n=9) was 0 n (%), the “Upper abdominal pain, grade 3/4” value (escalation 450 mg bid n=9) was 0 n (%) and the “Vomiting, all grades” value (escalation 450 mg bid n=9) was 3 (33) n (%). For the same molecule, the “Vomiting, grade 3/4” value (escalation 450 mg bid n=9) was 0 n (%), the “ALT increased, all grades” value (escalation 600 mg bid n=8) was 1 (13) n (%) and the “ALT increased, grade 3/4” value (escalation 600 mg bid n=8) was 1 (13) n (%). The “AST increased, all grades” value (escalation 600 mg bid n=8) was 2 (25) n (%), the “Amylase increased, all grades” value (escalation 600 mg bid n=8) was 0 n (%) and the “Amylase increased, grade 3/4” value (escalation 600 mg bid n=8) was 0 n (%). For the same molecule, the “Asthenia, all grades” value (escalation 600 mg bid n=8) was 0 n (%), the “Asthenia, grade 3/4” value (escalation 600 mg bid n=8) was 0 n (%) and the “Blood bilirubin increased, all grades” value (escalation 600 mg bid n=8) was 1 (13) n (%). For the same molecule, the “Blood bilirubin increased, grade 3/4” value (escalation 600 mg bid n=8) was 0 n (%), the “Blood creatinine increased, all grades” value (escalation 600 mg bid n=8) was 0 n (%) and the “Blood creatinine increased, grade 3/4” value (escalation 600 mg bid n=8) was 0 n (%). For the same molecule, the “Constipation, all grades” value (escalation 600 mg bid n=8) was 0 n (%), the “Constipation, grade 3/4” value (escalation 600 mg bid n=8) was 0 n (%) and the “Decreased appetite, all grades” value (escalation 600 mg bid n=8) was 3 (38) n (%). For the same molecule, the “Decreased appetite, grade 3/4” value (escalation 600 mg bid n=8) was 0 n (%), the “Diarrhea, all grades” value (escalation 600 mg bid n=8) was 2 (25) n (%) and the “Diarrhea, grade 3/4” value (escalation 600 mg bid n=8) was 0 n (%). The “Dizziness, all grades” value (escalation 600 mg bid n=8) was 0 n (%), the “Dizziness, grade 3/4” value (escalation 600 mg bid n=8) was 0 n (%) and the “Dyspepsia, all grades” value (escalation 600 mg bid n=8) was 1 (13) n (%). For the same molecule, the “Dyspepsia, grade 3/4” value (escalation 600 mg bid n=8) was 0 n (%), the “Fatigue, all grades” value (escalation 600 mg bid n=8) was 3 (38) n (%) and the “Fatigue, grade 3/4” value (escalation 600 mg bid n=8) was 0 n (%). For the same molecule, the “Headache, all grades” value (escalation 600 mg bid n=8) was 0 n (%), the “Headache, grade 3/4” value (escalation 600 mg bid n=8) was 0 n (%) and the “Hypoalbuminemia, all grades” value (escalation 600 mg bid n=8) was 1 (13) n (%).
